Measured values as given in ChEMBL document CHEMBL1151925, “Design and synthesis of enediyne-peptide conjugates and their inhibiting activity against chymotrypsin” (Bioorg Med Chem, 2009).
Active and inactive are the calls of the source. The rule behind the calls is not given here.

What was measured:
[1] = Inhibition of alpha-chymotrypsin by Lineweaver-Burke plot analysis
Summary of the method: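 Chymotrypsin kinetics followed by UV-vis using N-benzoyl tyrosine ethyl ester substrate at 169–340 µM in 80 mM Tris HCl, pH 7.8, with CaCl2. Inhibitor varied across several concentrations. Reciprocal initial rate plotted against reciprocal substrate concentration (Lineweaver–Burk) to assign inhibition type and derive Ki.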

[2] = Inhibition of alpha-chymotrypsin assessed as decrease in proteolysis of BSA at 1 mg/ml after 60 mins by SDS-PAGE
Summary of the method: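 Chymotrypsin digestion of BSA (1 mg/ml stock) in 0.01 M phosphate buffer at 38 °C, with free enzyme or enzyme preincubated with inhibitor. Digestion fragments resolved by SDS–PAGE with Coomassie Brilliant Blue staining. Loss of the intact BSA band and appearance of hydrolysed fragments were scored.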

[3] = Inhibition of alpha-chymotrypsin assessed as decrease in proteolysis of BSA at 8.5 uM to 34 uM by Lowry method
Summary of the method: (§1)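 BSA (1 mg/ml stock) in 0.01 M phosphate buffer digested with chymotrypsin (1 mg/ml solution) at 38 °C for a set time, free enzyme or enzyme preincubated with inhibitor at three concentrations. Undigested BSA precipitated with 4% trichloroacetic acid and removed by centrifugation. Hydrolysed products in the supernatant quantified by Lowry method and compared with the uninhibited control.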

[4] = Inhibition of alpha-chymotrypsin assessed as decrease in proteolysis of BSA at 93 uM to 372 uM by Lowry method; summary of the method: as §1
[5] = Inhibition of alpha-chymotrypsin assessed as decrease in proteolysis of BSA at 5.9 uM to 35 uM by Lowry method; summary of the method: as §1
[6] = Inhibition of alpha-chymotrypsin assessed as decrease in proteolysis of BSA at 80 uM to 320 uM by Lowry method; summary of the method: as §1
[7] = Inhibition of alpha-chymotrypsin assessed as decrease in proteolysis of BSA at 10.23 uM to 40.9 uM by Lowry method; summary of the method: as §1
[8] = Inhibition of alpha-chymotrypsin assessed as decrease in proteolysis of BSA at 4.6 uM to 7.7 uM by Lowry method; summary of the method: as §1

Structure (SMILES)	Ki [1]	Activity [2]	further results
C[C@H](NC(=O)OC(C)(C)C)C(=O)N[C@@H](Cc1ccccc1)C(=O)NCCC#Cc1ccccc1C#CC=O	12 µM	Active	Activity [3]: Active
CC(C)(C)OC(=O)N[C@@H](Cc1ccccc1)C(=O)OCC(=O)N1CCCCC1	–	inactive	Activity [4]: inactive
CC(C)(C)OC(=O)N[C@@H](Cc1ccccc1)C(=O)OCC(=O)N1CC#Cc2ccccc2C#CCC1	30 µM	Active	Activity [5]: Active
CC(C)(C)OC(=O)N[C@@H](Cc1ccccc1)C(=O)N1CCc2ccccc2C1	–	inactive	Activity [6]: inactive
CC(C)(C)OC(=O)N[C@@H](Cc1ccccc1)C(=O)OCC(=O)N1CC#C/C=C\C#CCC1	–	Active	Activity [7]: Active
CC(C)(C)OC(=O)N[C@@H](Cc1ccccc1)C(=O)N1CC#Cc2ccccc2C#CCC1	3 µM	Active	Activity [8]: Active
